From ChEMBL document CHEMBL4364279, “Design, synthesis, in-silico and biological evaluation of novel chalcone-O-carbamate derivatives as multifunctional agents for the treatment of Alzheimer's disease” (Eur J Med Chem, 2019)
pIC50: −log10 of the molar value. Activity calls are given as the source filed them. No cut-off for these calls is given here.

Legend:
[1] = Disaggregation of Cu2+-induced preformed fibrils of amyloid beta (1 to 42 residues) (unknown origin) at 25 uM measured after 24 hrs by TEM analysis
Summary of the method: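 Aβ1-42 (25 µM) with Cu2+ (25 µM) at 37 °C for 24 h, then compound (25 µM) added for another 24 h. 10 µL aliquots put on carbon-coated copper/rhodium grids for 2 min at room temperature, washed twice with water, stained with 1% w/v uranyl acetate, dried 15 min, then imaged by field-emission TEM.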

[2] = molecular target: Acetylcholinesterase (AChE) (Electrophorus electricus, UniProt O42275); test: Inhibition of electric eel AChE at 25 uM using acetylthiocholine iodide as substrate incubated for 15 mins by Ellman's method relative to control; conditions: electric eel acetylcholinesterase (isolated enzyme), probe acetylthiocholine iodide
[3] = Metal chelating activity of the compound assessed as formation of Cu2+-compound complex by measuring red shift in maximum absorption at 37.5 uM after 30 mins by UV-vis absorption spectra analysis (reference value: 359 nanometer)
Summary of the method: (§1)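 Metal binding examined by plate-reader absorbance scan using CuCl2, ZnCl2, AlCl3, FeSO4, CuCl and Fe(NO3)3 as metal sources.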

Mus musculus [4] = test: Reversal of scopolamine-induced memory cognitive memory impairment in Kunming mouse assessed as change in spontaneous alteration behavior at 23.4 mg/kg, ig pretreated for 30 mins followed by scopolamine challenge and after 30 mins by Y-maze test (reference value: 45.6%); format: functional
PC-12 [5] = test: Neuroprotective activity against H2O2-induced cell death in rat PC12 cells assessed as cell viability at 10 uM pretreated for 2 hrs followed by H2O2 addition measured after 30 mins by MTT assay (reference value: 49.6%); format: functional; conditions: read-out: Activity
Mus musculus [6] = test: Effect on total arm entries in Kunming mouse model of scopolamine-induced cognitive impairment in at 2.6 to 23.4 mg/kg, ig pretreated for 30 min followed by scopolamine challenge and measured after 30 mins by Y-maze test; format: ADME, organism-based; conditions: in vivo, po, 0.5 h
[7] = Metal chelating activity of the compound assessed as formation of Fe2+-compound complex at 37.5 uM after 30 mins by UV-vis absorption spectra analysis; summary of the method: as §1
in vitro = conditions: PAMPA, pH 7.4
[8] = Metal chelating activity of the compound assessed as formation of Zn2+-compound complex at 37.5 uM after 30 mins by UV-vis absorption spectra analysis; summary of the method: as §1
[9] = Metal chelating activity of the compound assessed as formation of Al3+-compound complex by measuring red shift in maximum absorption at 37.5 uM after 30 mins by UV-vis absorption spectra analysis (reference value: 359 nanometer); summary of the method: as §1
[10] = Toxicity in Kunming mouse assessed as abnormal behavior at 20 to 500 mg/kg measured up to 14 days; format: organism-based; conditions: in vivo, 336 h
[11] = molecular target: Cholinesterase (Equus caballus) (UniProt P81908); test: Reversible inhibition of equine serum BuChE assessed as enzyme activity at 0.1 times IC50 using butyrylthiocholine iodide as substrate by Ellman's method relative to control; design: scale not given: the % may be the effect or the level left
Summary of the method: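 Reversibility tested by recovery of equine serum BuChE activity after dilution of inhibitor, with activity monitored over time up to 240 min by the Ellman method (DTNB read at 412 nm). Activity expressed relative to untreated control. Three independent experiments.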

[12] = Metal chelating activity assessed as mole fraction of compound required to show 1:1 stoichiometry for compound-Cu2+ complex at 37.5 uM after 30 mins by UV spectrometry method
Summary of the method: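 Molar-ratio method: a methanol solution of compound (final 37.5 µM) titrated with ascending amounts of CuCl2, with absorbance followed at 426 nm by plate reader.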

[13] = Antioxidant activity assessed as trolox equivalents of AAPH radical scavenging activity preincubated for 15 mins followed by AAPH addition and measured every minute for 90 mins by ORAC-FL assay; format: functional
PC-12 [14] = test: Neuroprotective activity against H2O2-induced cell death in rat PC12 cells assessed as cell viability at 1 uM pretreated for 2 hrs followed by H2O2 addition measured after 30 mins by MTT assay (reference value: 49.6%); format: functional; conditions: read-out: Activity
Mus musculus [15] = test: Reversal of scopolamine-induced memory cognitive memory impairment in Kunming mouse assessed as change in spontaneous alteration behavior at 7.8 mg/kg, ig pretreated for 30 mins followed by scopolamine challenge and after 30 mins by Y-maze test (reference value: 45.6%); format: functional
[16] = molecular target: Cholinesterase (Homo sapiens) (UniProt P06276); test: Reversible competitive inhibition of BuChE (unknown origin) assessed as […] at 1 to 6 uM using butyrylthiocholine iodide as susbtrate
[17] = Toxicity in Kunming mouse assessed as mortality at 20 to 500 mg/kg measured up to 14 days; format: organism-based; conditions: in vivo, 336 h
Cholinesterase = Cholinesterase (Equus caballus, UniProt P81908); test: Inhibition of equine serum BuChE using S-butyrylthiocholine iodide as susbtrate preincubated for 6 mins followed by substrate addition measured up to 3 mins by Ellman's method
[18] = molecular target: Amyloid-beta precursor protein (Homo sapiens) (UniProt P05067); test: Inhibition of self-induced amyloid beta (1 to 42) (unknown origin) aggregation at 25 uM after 24 hrs by thioflavin-T based fluorescence assay relative to control
[19] = Disaggregation of Cu2+ induced preformed fibrils of amyloid beta (1 to 42) (unknown origin) at 25 uM preincubated with Cu2+ for 24 hrs followed by compound addition and measured after 24 hrs by thioflavin-T based fluorescence assay relative to control
Summary of the method: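 Aβ1-42 (25 µM) and Cu2+ (25 µM) preincubated at 37 °C for 24 h, then compound (25 µM) added and incubated a further 24 h at 37 °C. ThT (5 µM in 50 mM glycine-NaOH, pH 8.5) added; fluorescence at ex 446/em 490 nm, background subtracted, % vs no-compound control. Three independent experiments.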

[20] = Inhibition of Cu2+-induced amyloid beta (1 to 42 residues) (unknown origin) aggregation at 25 uM after 24 hrs by thioflavin-T based fluorescence assay relative to control
Summary of the method: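 Aβ1-42 (25 µM) and Cu2+ (25 µM) incubated at 37 °C for 24 h with or without compound (25 µM). ThT (5 µM in 50 mM glycine-NaOH, pH 8.5) then added; fluorescence read at ex 446/em 490 nm. Inhibition = (1−IFi/IFc)×100 after background subtraction. Three independent experiments.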

[21] = molecular target: Cholinesterase (Equus caballus) (UniProt P81908); test: Reversible inhibition of equine serum BuChE assessed as enzyme activity at IC50 using butyrylthiocholine iodide as substrate by Ellman's method relative to control; design: scale not given: the % may be the effect or the level left

Sequence of Cholinesterase (Equus caballus) (P81908 whole entry): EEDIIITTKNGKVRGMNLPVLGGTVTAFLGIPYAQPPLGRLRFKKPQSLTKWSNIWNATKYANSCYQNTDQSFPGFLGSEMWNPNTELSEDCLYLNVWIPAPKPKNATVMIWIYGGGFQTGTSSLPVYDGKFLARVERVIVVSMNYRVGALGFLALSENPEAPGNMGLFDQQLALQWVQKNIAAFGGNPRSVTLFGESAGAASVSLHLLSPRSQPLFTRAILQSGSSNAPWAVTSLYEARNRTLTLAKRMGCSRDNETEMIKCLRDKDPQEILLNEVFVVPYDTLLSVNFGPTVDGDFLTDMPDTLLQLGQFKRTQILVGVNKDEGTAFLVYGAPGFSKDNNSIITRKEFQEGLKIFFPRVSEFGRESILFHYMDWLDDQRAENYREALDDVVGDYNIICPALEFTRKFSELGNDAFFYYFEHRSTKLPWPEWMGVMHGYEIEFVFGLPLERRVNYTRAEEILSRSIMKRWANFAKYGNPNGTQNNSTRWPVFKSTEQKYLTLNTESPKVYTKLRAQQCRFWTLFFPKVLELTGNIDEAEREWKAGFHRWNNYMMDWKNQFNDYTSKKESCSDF
Sequence of Cholinesterase (Homo sapiens) (P06276 whole entry): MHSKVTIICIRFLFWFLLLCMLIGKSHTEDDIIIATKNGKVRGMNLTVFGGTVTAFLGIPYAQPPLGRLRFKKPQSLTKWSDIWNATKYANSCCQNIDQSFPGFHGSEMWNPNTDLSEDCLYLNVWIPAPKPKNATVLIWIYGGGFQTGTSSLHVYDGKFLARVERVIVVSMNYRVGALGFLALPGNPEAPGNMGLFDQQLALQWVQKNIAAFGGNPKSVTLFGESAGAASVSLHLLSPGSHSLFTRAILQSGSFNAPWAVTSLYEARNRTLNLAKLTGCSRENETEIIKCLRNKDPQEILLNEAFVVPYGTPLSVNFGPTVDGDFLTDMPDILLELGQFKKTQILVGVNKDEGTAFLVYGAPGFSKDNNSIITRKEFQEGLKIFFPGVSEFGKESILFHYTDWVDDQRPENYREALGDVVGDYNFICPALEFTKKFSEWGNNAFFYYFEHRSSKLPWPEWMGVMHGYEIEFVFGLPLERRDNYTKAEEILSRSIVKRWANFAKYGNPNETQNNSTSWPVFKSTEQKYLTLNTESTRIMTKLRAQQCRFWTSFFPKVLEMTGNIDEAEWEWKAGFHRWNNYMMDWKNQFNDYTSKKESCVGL
Sequence of Amyloid-beta precursor protein (Homo sapiens) (P05067 whole entry): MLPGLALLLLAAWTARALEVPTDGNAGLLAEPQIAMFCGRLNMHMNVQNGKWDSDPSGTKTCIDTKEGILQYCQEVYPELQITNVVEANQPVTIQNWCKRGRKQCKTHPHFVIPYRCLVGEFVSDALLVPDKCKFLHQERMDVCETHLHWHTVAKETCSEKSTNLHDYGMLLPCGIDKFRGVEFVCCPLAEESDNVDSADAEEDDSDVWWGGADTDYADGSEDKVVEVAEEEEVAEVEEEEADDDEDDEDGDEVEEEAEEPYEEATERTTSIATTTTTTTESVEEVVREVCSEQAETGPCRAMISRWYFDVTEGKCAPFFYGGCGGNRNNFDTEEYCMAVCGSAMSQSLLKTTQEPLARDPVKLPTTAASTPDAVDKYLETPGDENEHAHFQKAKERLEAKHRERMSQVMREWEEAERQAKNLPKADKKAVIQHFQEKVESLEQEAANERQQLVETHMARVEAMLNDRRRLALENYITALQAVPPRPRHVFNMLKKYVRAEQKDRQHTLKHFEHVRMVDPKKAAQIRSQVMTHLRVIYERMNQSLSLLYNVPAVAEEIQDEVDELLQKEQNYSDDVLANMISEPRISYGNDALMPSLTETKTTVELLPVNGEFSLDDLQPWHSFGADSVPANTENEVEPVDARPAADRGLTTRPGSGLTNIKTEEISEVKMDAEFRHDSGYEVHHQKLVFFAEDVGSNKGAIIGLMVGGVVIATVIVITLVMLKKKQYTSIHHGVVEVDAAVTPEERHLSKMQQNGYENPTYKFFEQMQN
Sequence of Acetylcholinesterase (AChE) (O42275 whole entry): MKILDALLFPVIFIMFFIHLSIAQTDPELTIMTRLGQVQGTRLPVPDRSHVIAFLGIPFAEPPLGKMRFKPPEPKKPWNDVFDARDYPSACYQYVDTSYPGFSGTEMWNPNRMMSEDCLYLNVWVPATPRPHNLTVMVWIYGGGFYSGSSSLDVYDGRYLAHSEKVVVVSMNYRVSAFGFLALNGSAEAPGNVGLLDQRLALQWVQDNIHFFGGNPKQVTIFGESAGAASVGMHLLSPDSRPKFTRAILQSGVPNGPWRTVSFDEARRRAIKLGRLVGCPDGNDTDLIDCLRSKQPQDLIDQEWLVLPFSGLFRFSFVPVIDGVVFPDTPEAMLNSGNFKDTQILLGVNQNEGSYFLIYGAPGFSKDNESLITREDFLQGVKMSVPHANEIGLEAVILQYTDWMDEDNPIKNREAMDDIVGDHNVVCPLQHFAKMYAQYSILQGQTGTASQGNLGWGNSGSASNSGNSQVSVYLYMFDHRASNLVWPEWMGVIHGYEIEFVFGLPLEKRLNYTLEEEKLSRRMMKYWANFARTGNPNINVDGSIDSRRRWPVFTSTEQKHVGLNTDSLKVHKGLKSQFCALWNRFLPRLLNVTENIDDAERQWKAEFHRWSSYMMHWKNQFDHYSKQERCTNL
Sequence of Cholinesterase (P81908 whole entry): as the sequence (P81908 whole entry) above

With `CCN(C)C(=O)Oc1cccc(/C=C/C(=O)c2ccccc2O)c1` the Activity [1] was “Active”, the inhibition at 0.25 h, 25 µM [2] was 26.2% and the Activity [3] was 435 nm. For the same molecule, the Activity (Mus musculus [4]) was 59.5%, the viability at 10 µM (PC-12 [5]) was 78.3% and the Activity (Mus musculus [6]) was “Non-Toxic”. The Activity [7] was “inactive”, the Papp at 100 ug/ml (in vitro) was 15.7 ×10⁻⁶ cm/s and the Activity [8] was “inactive”. For the same molecule, the Activity [9] was 428 nm, the Activity [10] was “Non-Toxic” and the Activity [11] was 50.8%. It also gave an Activity [12] of 0.97 molar ratio, an Activity [13] of 1.3 µMequiv/µM and a viability at 1 µM (PC-12 [14]) of 62.9%. For the same molecule, the Activity (Mus musculus [15]) was 65.1%, the inhibition [16] was “Active” and the Activity [17] was “Non-Toxic”. For the same molecule, the pIC50 (Cholinesterase) was 5.51, the inhibition [18] was 63.9% and the Activity [19] was 83.1%. The inhibition [20] was 78.3% and the Activity [21] was 50.1%.
